Drawing on ChEMBL document CHEMBL1149043, “Antiplatelet constituents of formosan Rubia akane” (1994), this text covers Percent platelet aggregation, Platelet aggregation and Activity for ten compounds.

Assay [1] has as its system Platelet. Nature of the assay: Inhibition of thrombin-induced platelet aggregation in rabbit platelet assessed as aggregation at 300 uM treated 3 mins before thrombin challenge by turbidimetric method. Format: functional, Oryctolagus cuniculus. An outline of the steps:
(§1)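 Washed rabbit platelets (EDTA PRP, 4.5×10^8/ml, Tyrode's with 0.35% BSA) were preincubated 3 min at 37° with agent at 300 μM or 0.5% DMSO control. Percent aggregation was read turbidimetrically and reported as mean±SEM (n) with significance versus control.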

For assay [2], the system named is Platelet. Kind of assay: Inhibition of platelet activating factor-induced platelet aggregation in rabbit platelet assessed as aggregation at 300 uM treated 3 mins before platelet activating factor challenge by turbidimetric method. Format: functional, Oryctolagus cuniculus. Summed up:
as §1

For assay [3], the system named is Platelet. Nature of the assay: Inhibition of collagen-induced platelet aggregation in rabbit platelet assessed as aggregation at 300 uM treated 3 mins before collagen challenge by turbidimetric method. Format: functional, Oryctolagus cuniculus. An outline of the steps:
as §1

The test system of assay [4] is Platelet. Nature of the assay: Inhibition of arachidonic acid-induced platelet aggregation in rabbit platelet assessed as aggregation at 300 uM treated 3 mins before arachidonic acid challenge by turbidimetric method. Further details: scale not given: the % may be the effect or the level left. Format: functional, Oryctolagus cuniculus. An outline of the steps: as §1

Assay [5] deals with Platelet. Kind of assay: Antiplatelet activity against rabbit platelet assessed as inhibition of collagen-induced platelet aggregation treated 3 mins before collagen challenge by turbidimetric method. Format: functional, cell-based. The note with it: Oryctolagus cuniculus.
The test system of assay [6] is Platelet. Kind of assay: Antiplatelet activity against rabbit platelet assessed as inhibition of arachidonic acid-induced platelet aggregation treated 3 mins before arachidonic acid challenge by turbidimetric method. Format: functional, cell-based. The note with it: Oryctolagus cuniculus.
The subject of assay [7] is Platelet. Kind of assay: Inhibition of thrombin-induced platelet aggregation in rabbit platelet assessed as aggregation at 50 uM treated 3 mins before thrombin challenge by turbidimetric method. Format: functional, Oryctolagus cuniculus. More on the design: scale not given: the % may be the effect or the level left. An outline of the steps: (§2)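 Rabbit platelets, washed from EDTA PRP and suspended at 4.5×10^8/ml in Tyrode's/0.35% BSA, were preincubated 3 min at 37° with agent at 50 μM, with 0.5% DMSO as control. Turbidimetric percent aggregation is given as mean±SEM (n).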

The test system of assay [8] is Platelet. Kind of assay: Inhibition of collagen-induced platelet aggregation in rabbit platelet assessed as aggregation at 50 uM treated 3 mins before collagen challenge by turbidimetric method. Format: functional, Oryctolagus cuniculus. More on the design: scale not given: the % may be the effect or the level left. An outline of the steps: as §2
Assay [9] concerns Platelet. Nature of the assay: Inhibition of platelet activating factor-induced platelet aggregation in rabbit platelet assessed as aggregation at 50 uM treated 3 mins before platelet activating factor challenge by turbidimetric method. Format: functional, Oryctolagus cuniculus. Further details: scale not given: the % may be the effect or the level left. Summed up:
as §2

For assay [10], the system named is Platelet. Kind of assay: Inhibition of arachidonic acid-induced platelet aggregation in rabbit platelet assessed as aggregation at 50 uM treated 3 mins before arachidonic acid challenge by turbidimetric method. Format: functional, Oryctolagus cuniculus. Further details: scale not given: the % may be the effect or the level left. An outline of the steps: as §2

`O=C1c2ccccc2C(=O)c2c(O)cc(O[C@@H]3O[C@H](CO)[C@@H](O)[C@H](O)[C@H]3O)cc21`: in the assay with Platelet [1], the Percent platelet aggregation turned out to be 85.2%. Also, the values for the Platelet aggregation in the assay on Platelet [2] and in the assay on Platelet [3] were 65.5% and 0%, respectively. Also, the Activity is 71.9% in the assay on Platelet [4] and “Dose-dependent effect” with Platelet [5].

In the case of `COC(=O)c1c2c(c3ccccc3c1O)OC(C)(C)C=C2` [MOLLUGIN], in the assay with Platelet [1], the Percent platelet aggregation is given as 90.9%. Also, the Platelet aggregation in the assay with Platelet [2] worked out at 62.5%; in the assay on Platelet [3] it was 34.1%. The Activity entry in the assay on Platelet [6] is “Dose-dependent effect”; in the assay with Platelet [4], 0%.

As for `Cc1c(O[C@@H]2O[C@H](CO)[C@@H](O)[C@H](O)[C@H]2O[C@@H]2O[C@H](C)[C@@H](O)[C@H](O)[C@@H]2O)cc2c(c1O)C(=O)c1ccc(O)cc1C2=O`, the Percent platelet aggregation in the assay on Platelet [1] amounted to 87%. The Platelet aggregation with Platelet [2] turned out to be 89.4%; in the assay on Platelet [3], 84%. Also, the Activity in the assay on Platelet [4] stood at 83.4%.

With `COC(=O)c1c(CC=C(C)C)c(O[C@@H]2O[C@H](CO)[C@@H](O)[C@H](O)[C@H]2O)c2ccccc2c1O[C@@H]1O[C@H](CO)[C@@H](O)[C@H](O)[C@H]1O`, the Percent platelet aggregation in the assay on Platelet [1] is given as 91.3%. Further, the Platelet aggregation with Platelet [2] is recorded as 90.3%; with Platelet [3], 81.2%. The Activity with Platelet [4] is reported as 86.9%.

With `O=C1c2ccccc2C(=O)c2c(O)cc(O)cc21` [XANTHOPURPURIN], in the assay on Platelet [1], the Percent platelet aggregation worked out at 86.9%. The Platelet aggregation came out at 82.6% with Platelet [2] and 3.8% in the assay on Platelet [3]. Moreover, in the assay with Platelet [4], the Activity amounted to 85%.

As to `CC(=O)Oc1ccccc1C(=O)O` [ASPIRIN], the Activity in the assay on Platelet [7] worked out at 91.9%; in the assay with Platelet [8] it was 85.4%; with Platelet [9], 90.5%; with Platelet [10], 0%.

Consider `O=C1c2ccccc2C(=O)c2c1cc(O[C@@H]1O[C@H](CO[C@@H]3OC[C@@H](O)[C@H](O)[C@H]3O)[C@@H](O)[C@H](O)[C@H]1O)c(CO)c2O` [LUCIDIN PRIMEVOROSIDE], for which the Percent platelet aggregation with Platelet [1] amounted to 92.2%. Also, the Platelet aggregation in the assay with Platelet [2] came to 89.1%; in the assay with Platelet [3], 83.5%. In addition, the Activity in the assay on Platelet [4] was determined as 88.5%.

For the compound `CC(=O)O[C@H]1[C@H](O)[C@@H](CO)O[C@@H](Oc2cc3c(c(O)c2C)C(=O)c2ccc(O)cc2C3=O)[C@@H]1O[C@@H]1O[C@H](C)[C@@H](O)[C@H](O)[C@@H]1O`, the Percent platelet aggregation in the assay with Platelet [1] is reported as 82.4%. The values for the Platelet aggregation in the assay on Platelet [2] and in the assay with Platelet [3] were 81.5% and 82.4%, respectively. In the assay with Platelet [4], the Activity is 90.6%.

On to `Cc1c(O)cc2c(c1O)C(=O)c1ccc(O)cc1C2=O`, for which the Percent platelet aggregation in the assay on Platelet [1] is on record as 85.5%. Moreover, the Platelet aggregation in the assay on Platelet [2] was determined as 77.8%; with Platelet [3], 8.2%. Also, the Activity with Platelet [4] was 83%; in the assay on Platelet [5], “Dose-dependent effect”.

Regarding `Cc1ccc2c(c1O)C(=O)c1ccccc1C2=O`, the Percent platelet aggregation in the assay with Platelet [1] was found to be 88.7%. For the same compound, the results for the Platelet aggregation in the assay on Platelet [2] and in the assay on Platelet [3] were 82.3% and 85.7%, respectively. Also, the Activity in the assay with Platelet [4] is given as 81.6%.
